Assay outcomes as filed in PubChem.
The list is not random: actives were taken first. Their share in the collection is about 2.8%.
EBI2 block = antagonists of human EBI2 receptor; EBI2 beta-arrestin recruitment, luminescence, 7a,25-OHC stimulated; P32249; inhibition, % at 5 µM; 360,000 compounds, 0.81% hits; in the data active = inhibition above about 38%;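 also: enzyme fragment complementation signal reports receptor beta-arrestin coupling in cells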
MC4R barr agon = activates human MC4R beta-arrestin recruitment; P32245; U2OS MC4R beta-arrestin complementation, luminescence; percent of melanotan II response, DMSO zero; activation, % at 8.9 µM; 360,000 compounds, 0.98% hits; AID 540308;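 active = activation above a per-plate cutoff, the mean activation of sample wells on that plate plus 3 SD, cut at about 8% in these data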
MC4R antag cAMP = blocks human MC4R cAMP signaling; inhibition, % at 6.5 µM; MC4R-expressing cells, MTII-stimulated cAMP, LANCE TR-FRET; 360,000 compounds, 0.48% hits; AID 540295; P32245;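 active = inhibition above its plate's cutoff, the mean of tested wells on that plate plus 3 SD, cut at about 29% in these data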
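Assay system: U2OS-MC4R stable cell line; Also added: Melanotan II; Technique: Eu-cAMP/anti-cAMP TR-FRET, emission 671 nm; Times: 30-min compound, 1-h challenge, 1-h detection, room temperature.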
m5-HT2A agonist = activates the mouse 5-HT2A serotonin receptor; P35363; CHO-K1 mHTR2A beta-arrestin complementation, luminescence; percent of 30 µM serotonin response; activation, % at 7.6 µM; 360,000 compounds, 0.66% hits; AID 624169;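 active = activation above a run cutoff, the mean activation of all tested compounds plus 3 SD, cut at about 14% in these data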
Target sequence (P35363 whole entry, looked up): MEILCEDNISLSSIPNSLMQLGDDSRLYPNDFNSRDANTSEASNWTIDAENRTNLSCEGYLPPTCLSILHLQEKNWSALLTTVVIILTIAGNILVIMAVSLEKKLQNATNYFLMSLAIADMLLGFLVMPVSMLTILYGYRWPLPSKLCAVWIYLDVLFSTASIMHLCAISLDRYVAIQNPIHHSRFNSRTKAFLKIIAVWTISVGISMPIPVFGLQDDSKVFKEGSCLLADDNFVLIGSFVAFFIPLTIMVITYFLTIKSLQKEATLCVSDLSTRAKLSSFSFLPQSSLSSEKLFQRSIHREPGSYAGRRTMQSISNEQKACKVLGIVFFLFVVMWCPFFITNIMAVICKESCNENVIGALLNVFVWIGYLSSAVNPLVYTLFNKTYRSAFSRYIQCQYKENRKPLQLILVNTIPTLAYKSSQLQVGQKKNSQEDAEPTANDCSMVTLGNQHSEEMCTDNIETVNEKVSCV
OPRM1 ag = counter-screen for mouse HTR2A agonists: human mu opioid receptor agonists. U2OS OPRM1 beta-arrestin PathHunter, luminescence; DMSO 0%, DAMGO 9.3 µM 100%. activation, % at 9.3 µM. 2,300 compounds, 5.3% hits. shares compounds with m5-HT2A agonist. AID 624380;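 active = mean activation above the mean of DMSO-only wells plus 3 SD, cut at about 0.5% in these data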
HTR2A ag conf = confirmation of mouse HTR2A serotonin receptor agonists; shares compounds with m5-HT2A agonist; CHO-K1 PathHunter beta-arrestin recruitment, luminescence; DMSO 0%, 30 µM serotonin 100%; activation, % at 7.6 µM; 2,300 compounds, 19% hits; AID 624381;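 active = mean activation across triplicates above the hit threshold derived in the original primary screen, cut at about 15% in these data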
Hits are given with their value; - = inactive; . = no result given.

SMILES	EBI2 block	MC4R barr agon	MC4R antag cAMP	m5-HT2A agonist	OPRM1 ag	HTR2A ag conf
C[C@]12CCC3C(CC[C@H]4C[C@H](O)CC[C@]34C)C1C[C@@H](O)[C@H]2O (stereo partly specified)	-	-	-	-	.	.
C[C@@H](N)Cc1cnc[nH]1	-	-	-	15	-	-
CN1CCc2cc(O)cc3c2[C@H]1Cc1ccc(O)c(O)c1-3	-	-	-	56.5	-	151.6
Cc1ccccc1-c1ccc2c(c1)C1c3c(-c4ccccc4)nnn3-c3ccccc3C(=O)N1CC2 (stereo unspecified)	-	.	.	-	.	.
Clc1ccc(CCC(Cn2ccnc2)Sc2c(Cl)cccc2Cl)cc1 (stereo unspecified)	-	-	-	-	.	.
COc1ccc(CCNCc2ccccc2F)cc1OC	-	-	-	17.5	-	-
CN1CCC(c2c[nH]c3ccc(O)cc23)CC1	-	-	-	49.7	-	31.7
O=c1[nH]c(=O)n(-c2cccc3ccccc23)c(O)c1/C=N/N1CCCCC1c1cccnc1 (stereo unspecified)	-	-	-	-	.	.
Cn1cccc1CN1CCN(C(=O)COc2ccccc2)CC1	-	-	-	-	.	.
c1ccc2c(CCNCc3ccc4c(c3)OCO4)c[nH]c2c1	-	-	-	30	-	38
Cc1cccc(OP(N)(N)=O)c1C	-	-	-	-	.	.
O=C(Cc1c(-c2ccccc2)nc2ccc(Br)cn12)N1CCCC1	-	.	.	-	.	.
CC12CCC3c4ccc(OP(=O)(N5CC5)N5CC5)cc4CCC3C1CCC2=O (stereo unspecified)	-	-	-	-	.	.
CCc1ccc(CNCCc2c[nH]c3ccccc23)cc1	-	-	-	16	-	-
c1ccc(CN2Cc3ccccc3-n3nncc3C2)cc1	-	-	-	-	.	.
COc1ccc(CCNCc2sccc2C)cc1	-	-	-	25	-	-
COc1ccc(N2C(=O)/C(=C/c3ccc(C)o3)C(=O)NC2=S)c(OC)c1	-	-	-	22.9	-	-
COc1cccc(CN2CCN(C(=O)Cc3ccccc3OC)CC2)c1	-	-	-	19.4	-	-
CN1CCCN(C(=O)COc2ccccc2)CC1	-	-	-	-	.	.
O=C(O)c1nn(Cc2ccc(Cl)cc2)c2ccccc12	-	-	-	14.8	-	-
Cc1ccc(-c2nc3ccc(C)cn3c2CC(=O)N(C)C)cc1	-	-	-	28.9	-	-
CCOc1ccccc1CNCCc1ccc2c(c1)OCO2	-	-	-	53	-	25
CN1Cc2cnnn2-c2ccccc2C1C#N (stereo unspecified)	-	-	-	-	.	.
NCCc1c[nH]c2ccc(C(N)=O)cc12	-	-	-	27.7	-	14.8
CNCC(=O)c1ccc(O)c(O)c1	-	-	-	30.6	-	89.7
SMILES	EBI2 block	MC4R barr agon	MC4R antag cAMP	m5-HT2A agonist	OPRM1 ag	HTR2A ag conf
O=c1[nH]c2ccccc2n1C1CCN(C(c2cccs2)c2nnnn2-c2ccc3c(c2)OCCO3)CC1 (stereo unspecified)	-	.	.	14.5	.	17.1
CCCN(CCC)C(=O)Cc1c(-c2ccc(Cl)cc2)nc2c(Cl)cc(Cl)cn12	-	-	-	15	-	-
CNCCc1c[nH]c2ccc(O)cc12	-	-	-	58.9	-	140.6
NCC(O)c1cc(O)c(O)cc1F (stereo unspecified)	-	-	-	55.8	-	149.5
O=C(COc1ccccc1)N1CCN(Cc2c[nH]c3ccccc23)CC1	-	-	-	15.8	-	-
O=S(=O)(c1ccccc1)N1Cc2ccccc2-n2nncc2C1	-	-	-	-	.	.
O=C(O)c1nn(Cc2ccc(Cl)cc2Cl)c2ccccc12	-	-	-	-	.	.
CCOc1ccc(CN2CCN(C(=O)Cc3ccccc3)CC2)cc1	-	-	-	-	.	.
c1ccc2nc(N3CCNCC3)ccc2c1	-	-	-	51	-	38
CN1CCN(c2nc3ccccn3c(=O)c2C=C2C(=O)N(C)C(=O)N(C)C2=O)CC1	-	-	-	-	.	.
NCCNc1ccc([N+](=O)[O-])c2cccnc12	-	-	-	22.4	-	-
O=c1[nH]c2ccccc2n1C1CCN(C(c2ccccc2OC(F)(F)F)c2nnnn2-c2ccc3c(c2)OCCO3)CC1 (stereo unspecified)	-	.	.	15.5	.	-
Cc1sc2ncn(CC(=O)NCCCC(=O)N3CCC4(CC3)OCCO4)c(=O)c2c1C	-	-	-	-	.	.
CCN(CC(=O)Nc1ccc(C#N)c(Cl)c1)CC(=O)NC1CCS(=O)(=O)C1 (stereo unspecified)	-	-	-	-	.	.
Cc1ccsc1CNCCc1ccc(F)cc1	-	-	-	-	.	.
CC(=O)[C@H]1CCC2C3CC[C@H]4C[C@@H](O)CC[C@]4(C)C3CC[C@@]21C (stereo partly specified)	-	-	-	-	.	.
O=C(Cc1ccccc1)N1CCN(Cc2c[nH]c3ccccc23)CC1	-	-	-	22.3	-	-
O=[N+]([O-])c1ccc(N2CCNCC2)cc1N1CCCCC1	-	-	-	-	.	.
c1ccc(CNCCc2c[nH]c3ccccc23)cc1	-	-	-	41	-	20
C=CCCC[C@@H]1OC(=O)CNC(=O)C([C@@H](C)CC)NC(=O)[C@@H]2CCCN2C(=O)C([C@@H](C)CC)OC(=O)[C@H](Cc2ccccc2)N(C)C(=O)[C@H](C(C)C)NC(=O)C1(C)C (stereo partly specified)	-	.	.	-	.	.
O=P(CN1CCN(c2ccccc2)CC1)(N1CCCCC1)N1CCCCC1	-	-	-	14.5	-	19.6
CCCOC(=O)C1C2CCC(O2)C1C(=O)O (stereo unspecified)	-	-	-	-	.	.
Oc1ccc2c3c1OC1c4[nH]c5ccccc5c4C[C@@]4(O)C(C2)N(CC2CC2)CC[C@]314 (stereo partly specified)	-	-	-	-	.	.
COc1cc(C[C@@H](C)N)c(OC)cc1I	-	-	-	60.8	-	26.3
CC1OC(OC2C=C3CCC4C(CCC5(C)C(c6ccc(=O)oc6)CCC45O)C3(C)CC2)C(O)C(OC2OC(CO)C(O)C(O)C2O)C1O (stereo unspecified)	-	36.6	-	15.5	6.9	-
SMILES	EBI2 block	MC4R barr agon	MC4R antag cAMP	m5-HT2A agonist	OPRM1 ag	HTR2A ag conf
CCC1(CC)C(=O)C=CNC1=O	-	-	-	40.0	-	-
CN1CCN(C(=O)COc2ccc(S(=O)(=O)Nc3ccc(Cl)cc3)cc2)CC1	-	-	-	-	.	.
COc1cc(OC)c(OC)cc1CNCCc1cccc(F)c1	-	-	-	-	.	.
O=C(Cc1ccccc1)N1CCN(Cc2ccc(Cl)cc2)CC1	-	-	-	-	.	.
FC(F)(F)Oc1ccc(NC2=NCCCS2)cc1	-	-	-	14.6	-	-
c1ccc2c(CN3CCCCCC3)c[nH]c2c1	-	-	-	-	.	.
COc1cc(CNCCc2c[nH]c3ccccc23)cc(OC)c1	-	-	-	-	.	.
CC12CC[C@H]3[C@@H](CCC4(O)C[C@H](O)CCC34/C=N/NC(=O)c3ccccc3Cl)C1(O)CCC2C1=CC(=O)OC1 (stereo partly specified)	-	-	-	-	.	.
CCC1CCC(C)N(N=O)C1 (stereo unspecified)	-	-	-	-	.	.
COc1ccccc1CNCCc1cccc(Cl)c1	-	-	-	43.1	-	20.6
FC(F)(F)c1ccccc1CCN1CCNCC1	-	-	-	-	.	.
CCC1CN1P(=O)(N1CCCC1)N1CC1CC (stereo unspecified)	-	-	-	-	.	.
